Measurements reported in publication PMC7211327 (International Journal of Nanomedicine, 2020).
≈ marks a conversion by molar mass, not a printed value.

Key:
Assay type in all cases: cell-based
[1] = test system: Bacillus subtilis (ATCC 6633); test: Agar plate diffusion, inhibition zone; conditions: ATCC6633, 24 h, read-out: Mean Diameter of Inhibition Zone (IZ)
[2] = test system: Escherichia coli (ATCC 25922); test: Paper disk diffusion MIC; conditions: ATCC25922, 24 h, read-out: Minimal Inhibitory Concentration (MIC)
In short: (§1)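 Paper disk diffusion MIC. Paper disks (12.7 mm) were loaded with test compound at different concentrations, dried and placed on nutrient agar inoculated with the test organism. Growth inhibition was examined after 24 hrs at 37°C. Each test was done three times, and values are the mean ± standard error.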

[3] = test system: Pseudomonas aeruginosa (ATCC 27853); test: Agar plate diffusion, inhibition zone; conditions: ATCC27853, 24 h, read-out: Mean Diameter of Inhibition Zone (IZ)
[4] = test system: Bacillus subtilis (ATCC 6633); test: Paper disk diffusion MIC; conditions: ATCC6633, 24 h, read-out: Minimal Inhibitory Concentration (MIC)
In short: as §1

MRSA [5] = test: Paper disk diffusion MIC; conditions: Staphylococcus aureus, 24 h, read-out: Minimal Inhibitory Concentration (MIC)
In short: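 Bacteria were grown on nutrient agar. Dried 12.7 mm paper disks loaded with a range of test compound concentrations were placed on inoculated agar plates. Growth inhibition was scored after 24 h at 37°C, and each test was replicated three times.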

[6] = test system: Staphylococcus aureus (ATCC 29213); test: Paper disk diffusion MIC; conditions: ATCC29213, 24 h, read-out: Minimal Inhibitory Concentration (MIC)
In short: as §1

[7] = test system: Staphylococcus aureus (ATCC 29213); test: Agar plate diffusion, inhibition zone; conditions: ATCC29213, 24 h, read-out: Mean Diameter of Inhibition Zone (IZ)
[8] = test system: Escherichia coli (ATCC 25922); test: Agar plate diffusion, inhibition zone; conditions: ATCC25922, 24 h, read-out: Mean Diameter of Inhibition Zone (IZ)
[9] = test system: Pseudomonas aeruginosa (ATCC 27853); test: Paper disk diffusion MIC; conditions: ATCC27853, 24 h, read-out: Minimal Inhibitory Concentration (MIC)
In short: as §1

MRSA [10] = test: Agar plate diffusion, inhibition zone; conditions: Staphylococcus aureus, 24 h, read-out: Mean Diameter of Inhibition Zone (IZ)

Compound | zone of inhibition at 500 µg/mL [1] [mm] | MIC [2] [µg/mL] | zone of inhibition at 500 µg/mL [3] [mm] | MIC [4] [µg/mL] | MIC (MRSA [5]) [µg/mL] | MIC [6] [µg/mL] | zone of inhibition at 500 µg/mL [7] [mm] | zone of inhibition at 500 µg/mL [8] [mm] | MIC [9] [µg/mL] | zone of inhibition at 500 µg/mL (MRSA [10]) [mm]
O=C(O)c1cn(C2CC2)c2cc(N3CCNCC3)c(F)cc2c1=O [Ciprofloxacin, reference compound] | 29 ± 0.15 | 1.57 (≈ 4.74 µM) | 24 ± 0.47 | 0.8 (≈ 2.41 µM) | 1.25 (≈ 3.77 µM) | 0.78 (≈ 2.35 µM) | 27 ± 0.23 | 27 ± 0.98 | 3.13 (≈ 9.45 µM) | 22 ± 0.5
NS(=O)(=O)c1ccc(-n2c(SCC(=O)Nc3ccccc3)nc3ccccc3c2=O)cc1 [Compound 5, 2-((4-Oxo-3-(4-sulfamoylphenyl)-3,4-dihydroquinazolin-2-yl)thio)-N-phenylacetamide] | 25 ± 0.07 | 10 (≈ 21.4 µM) | 15 ± 0.21 | 2.5 (≈ 5.36 µM) | 10 (≈ 21.4 µM) | 1.56 (≈ 3.34 µM) | 22 ± 0.31 | 14 ± 0.23 | 20 (≈ 42.9 µM) | 20 ± 0.18
Cc1ccccc1NC(=O)CSc1nc2ccccc2c(=O)n1-c1ccc(S(N)(=O)=O)cc1 [Compound 6, 2-((4-Oxo-3-(4-sulfamoylphenyl)-3,4-dihydroquinazolin-2-yl)thio)-N-2-tolylacetamide] | 16 ± 0.1 | 5 (≈ 10.4 µM) | 17 ± 0.13 | 15.6 (≈ 32.5 µM) |  | 31.2 (≈ 65 µM) | 14 ± 0.03 | 15 ± 0.31 | 7.5 (≈ 15.6 µM) | 
Cc1cccc(NC(=O)CSc2nc3ccccc3c(=O)n2-c2ccc(S(N)(=O)=O)cc2)c1 [Compound 7, 2-((4-Oxo-3-(4-sulfamoylphenyl)-3,4-dihydroquinazolin-2-yl)thio)-N-3-tolylacetamide] | 20 ± 0.21 | 20 (≈ 41.6 µM) | 14 ± 0.03 | 1.25 (≈ 2.6 µM) | 7.81 (≈ 16.3 µM) | 2.5 (≈ 5.2 µM) | 15 ± 0.07 | 12 ± 0.15 | 15.6 (≈ 32.5 µM) | 10 ± 0.02
Cc1ccc(NC(=O)CSc2nc3ccccc3c(=O)n2-c2ccc(S(N)(=O)=O)cc2)cc1 [Compound 8, 2-((4-Oxo-3-(4-sulfamoylphenyl)-3,4-dihydroquinazolin-2-yl)thio)-N-4-tolylacetamide] | 26 ± 0.16 |  |  | 6.31 (≈ 13.1 µM) | 20 (≈ 41.6 µM) | 12.5 (≈ 26 µM) | 23 ± 0.09 |  |  | 19 ± 0.01
CN(C)[C@@H]1C(O)=C(C(N)=O)C(=O)[C@@]2(O)C(O)=C3C(=O)c4c(O)cccc4[C@@](C)(O)[C@H]3C[C@@H]12 [Tetracycline, reference compound] | 25 ± 0.01 | 15.6 (≈ 35.2 µM) | 20 ± 0.1 | 31.2 (≈ 70.3 µM) |  | 62.5 (≈ 141 µM) | 25 ± 0.04 | 23 ± 0.31 | 62.5 (≈ 141 µM) | 
CN[C@H](CC(C)C)C(=O)N[C@H]1C(=O)N[C@@H](CC(N)=O)C(=O)N[C@H]2C(=O)N[C@H]3C(=O)N[C@H](C(=O)N[C@H](C(=O)O)c4cc(O)cc(O)c4-c4cc3ccc4O)[C@H](O)c3ccc(c(Cl)c3)Oc3cc2cc(c3O[C@@H]2O[C@H](CO)[C@@H](O)[C@H](O)[C@H]2O[C@H]2C[C@](C)(N)[C@H](O)[C@H](C)O2)Oc2ccc(cc2Cl)[C@H]1O [Vancomycin, reference compound] | 21 ± 0.4 | 1.38 (≈ 0.952 µM) | 22 ± 0.85 | 1.95 (≈ 1.35 µM) | 3.9 (≈ 2.69 µM) | 1.57 (≈ 1.08 µM) | 17 ± 0.11 | 24 ± 0.2 | 2.5 (≈ 1.73 µM) | 14 ± 0.65
